Laboratory results published in ChEMBL document CHEMBL1123012, “Ellipticine derivatives with an affinity to the estrogen receptor, an approach to develop intercalating drugs with a specific effect on the hormone-dependent breast cancer” (J Med Chem, 1985).

Columns and labels:
Calf thymus DNA = assay: Inhibitory concentration against ethidium bromide binding to DNA; format: nucleic-acid assay; details: Bos taurus
Summary of the method: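 Fluorometric competition with ethidium bromide bound to sonicated calf thymus DNA, 20 °C, 0.02 M sodium acetate pH 5.5. Final DNA 2.5 × 10^-6 M (base pairs), ethidium 5 × 10^-6 M; competitor added in portions. Excitation 546 nm, emission 590 nm. Bound ethidium per base pair plotted vs rf (competitor/DNA bp). rf50 taken at 50% displacement of bound ethidium.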

L1210 [1] = assay: Lethal concentration required to reduce cloning efficiency of L1210 cell line to a factor of 0.37 after 24 hour exposure; format: cell-based; details: mouse, l1210, 24 h
L1210 [2] = assay: The effective dose against L1210 cell growth; format: functional; details: Mus musculus, read-out: ED50 (the source's name)
Summary of the method: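 Exponentially growing L1210 cells (1 × 10^5/mL) in RPMI 1640 with 10% fetal calf serum, penicillin, streptomycin and 60 µM β-mercaptoethanol. Exposed to a range of drug concentrations in nonagitated suspension for 24 h at 37 °C, 5% CO2. Cells counted electronically; duplicate treated cultures compared with triplicate untreated controls. ED50 taken from percent inhibition plotted against log concentration.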

Structure (SMILES)	rf50 (Calf thymus DNA)	EC50 (L1210 [2]) [µM]	Co (L1210 [1]) [µM]
CCN(CC)CCOc1ccc(/C(=C(/Cl)c2ccccc2)c2ccccc2)cc1	20	–	–
COc1ccc2[nH]c3c(C)c4cc[n+](CC(=O)N(CCCCCN)CCOc5ccc(/C(=C(/Cl)c6ccccc6)c6ccccc6)cc5)cc4c(C)c3c2c1.[Cl-]	0.7	5	9
Cc1c2cc[n+](CCNC(=O)CC3(C)CC[C@H]4[C@@H]5CCc6cc(O)ccc6[C@H]5CC[C@@]43C)cc2c(C)c2c1[nH]c1ccccc12.[Br-] (stereo partly specified)	1.5	0.5	0.15
CCN(CC)CCOc1ccc(/C(=C(\Cl)c2ccccc2)c2ccccc2)cc1	20	–	–
COc1ccc2[nH]c3c(C)c4cc[n+](CC(=O)NCCCCCNCCOc5ccc(/C(=C(/Cl)c6ccccc6)c6ccccc6)cc5)cc4c(C)c3c2c1	0.86	–	–

Further lines, with some results ahead:

rf50 (Calf thymus DNA)	EC50 (L1210 [2]) [µM]	Structure (SMILES)	Co (L1210 [1]) [µM]
0.32	4	Cc1c2cc[n+](CC(=O)NCCCCCNCCOc3ccc(/C(=C(/Cl)c4ccccc4)c4ccccc4)cc3)cc2c(C)c2c1[nH]c1ccc(O)cc12.[Cl-]	> 10
10	–	COc1ccc2[nH]c3c(C)c4cc[n+](CC(=O)NCCCCCN(CCOc5ccc(/C(=C(/Cl)c6ccccc6)c6ccccc6)cc5)C(=O)C[n+]5ccc6c(C)c7[nH]c8ccc(OC)cc8c7c(C)c6c5)cc4c(C)c3c2c1	–
4.8	4	Cc1c2cc[n+](CC(=O)NCCCCCN(CCOc3ccc(/C(=C(/Cl)c4ccccc4)c4ccccc4)cc3)C(=O)C[n+]3ccc4c(C)c5[nH]c6ccc(O)cc6c5c(C)c4c3)cc2c(C)c2c1[nH]c1ccc(O)cc12.[Cl-].[Cl-]	> 10
